Measured values taken from EPA's CvTdb concentration-time database.

Assays:
human = assay: amount in urine after dosing (umol)
Procedure, shortened: (§1)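 Concentration-versus-time or amount-versus-time points were compiled from published in vivo toxicokinetic studies and from two structured collections. The studies were found by PubMed searching, classifier screening and manual review. Points were mostly digitised from plot screenshots with WebPlotDigitizer, otherwise copied from tables, and kept in the reported units. Dose, route, subject details and medium were curated by hand from each paper, and sampling and analytical methods follow each source and were often unreported.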

Rat [1] = assay: concentration in liver after dosing; details: 96 h; dosed: Perfluorohexane-1-sulphonic acid – potassium salt; 16 mg/kg; oral; Female; Harlan Sprague Dawley
Rat [2] = assay: concentration in brain after dosing; details: 3 h; dosed: Perfluorohexane-1-sulphonic acid – potassium salt; 16 mg/kg; oral; Female; F344
Rat [3] = assay: concentration in kidney after dosing; details: 24 h; dosed: Perfluorohexane-1-sulphonic acid – potassium salt; 16 mg/kg; oral; Female; F344
Rat [4] = assay: concentration in liver after dosing; details: 12 h; dosed: Perfluorohexane-1-sulphonic acid – potassium salt; 16 mg/kg; oral; Female; Harlan Sprague Dawley
Rat [5] = assay: concentration in liver after dosing; details: 24 h; dosed: Perfluorohexane-1-sulphonic acid – potassium salt; 16 mg/kg; oral; Female; Harlan Sprague Dawley
Rat [6] = assay: concentration in plasma after dosing; details: 2 h; dosed: Pyridine; 25 mg/kg; oral; Female; Harlan Sprague-Dawley
Hamster = assay: concentration in plasma after dosing; details: dosed: 2,4-Dichlorophenoxyacetic acid, 8.0 mg/kg, iv, Male, Syrian Golden
Procedure, shortened: as §1

Rat [7] = assay: concentration in plasma after dosing; details: 20 min; dosed: Methyleugenol; 37 mg/kg; oral; Female; F344/N
Rat [8] = assay: concentration in plasma after dosing; details: dosed: 2-Hydroxy-4-methoxybenzophenone, 250 mg/kg, oral, Male, F344
Mouse [9] = assay: concentration in plasma after dosing; details: 0.25 h; dosed: 2-Hydroxy-4-methoxybenzophenone; 250 mg/kg; oral; Female; B6C3F1
Rat [10] = assay: concentration in plasma after dosing; details: dosed: 2-Hydroxy-4-methoxybenzophenone, 100 mg/kg, oral, Male, F344
Mouse [11] = assay: concentration in plasma after dosing; details: dosed: 2-Hydroxy-4-methoxybenzophenone, 100 mg/kg, oral, Female, B6C3F1
Mouse [12] = assay: concentration in plasma after dosing; details: 0.25 h; dosed: 2-Hydroxy-4-methoxybenzophenone; 50 mg/kg; iv; Female; B6C3F1
Rat [13] = assay: concentration in brain after dosing; details: 1.5 h; dosed: alpha-Thujone; 50 mg/kg; oral; Female; Harlan Sprague Dawley
Rat [14] = assay: concentration in plasma after dosing; details: 12 h; dosed: alpha-Thujone; 25 mg/kg; oral; Male; Harlan Sprague Dawley
Rat [15] = assay: concentration in plasma after dosing; details: 1.5 h; dosed: alpha-Thujone; 50 mg/kg; oral; Female; Harlan Sprague Dawley
Rat [16] = assay: concentration in brain after dosing; details: 3 h; dosed: alpha-Thujone; 25 mg/kg; oral; Female; Harlan Sprague Dawley
Rat [17] = assay: concentration in brain after dosing; details: 5 min; dosed: alpha-Thujone; 25 mg/kg; oral; Male; Harlan Sprague Dawley

CC(C)(O)CO [2-methyl-1,2-propanediol]
amount in urine, human, inhalation, duration: 4 hr
Details | dosed: ethyl tert-butyl ether | dosed: methyl tert-butyl ether
0 h, 4.5 ppm | 0.545 | 1.1
0.1089 h, 38.7 ppm | – | 7.53
0.1579 h, 40.6 ppm | 3.98 | –
5.975 h, 4.5 ppm | 2.4 | –
6 h, 40.6 ppm | 14.9 | –
6.195 h, 38.7 ppm | – | 37
6.261 h, 4.5 ppm | – | 3.42
11.95 h, 38.7 ppm | – | 45.2
12 h, 40.6 ppm | 24.1 | –
12.1 h, 4.5 ppm | – | 4.96
12.15 h, 4.5 ppm | 2.89 | –
18 h, 40.6 ppm | 19.9 | –
18.07 h, 4.5 ppm | 3.11 | –
18.16 h, 4.5 ppm | – | 2.54
18.22 h, 38.7 ppm | – | 35.6
23.96 h, 38.7 ppm | – | 26
24 h, 4.5 ppm | – | 3.2
24 h, 40.6 ppm | 12.5 | –
24.03 h, 4.5 ppm | 2.35 | –
29.89 h, 40.6 ppm | 7.97 | –
30.14 h, 38.7 ppm | – | 28.1
30.16 h, 4.5 ppm | – | 2.54
30.2 h, 4.5 ppm | 1.53 | –
35.98 h, 38.7 ppm | – | 17.1
36 h, 4.5 ppm | – | 1.32
36.11 h, 40.6 ppm | 7.37 | –
36.16 h, 4.5 ppm | 1.04 | –
42.11 h, 40.6 ppm | 4.98 | –
42.12 h, 4.5 ppm | 0.655 | –
42.15 h, 38.7 ppm | – | 8.9
42.16 h, 4.5 ppm | – | 0.662
48 h, 38.7 ppm | – | 5.48
48.11 h, 40.6 ppm | 3.19 | –
48.3 h, 4.5 ppm | 0.6 | –
54.05 h, 40.6 ppm | 2.39 | –
54.07 h, 38.7 ppm | – | 4.79
60.03 h, 38.7 ppm | – | 3.42
60.16 h, 40.6 ppm | 2.19 | –
66.09 h, 38.7 ppm | – | 3.42
66.11 h, 40.6 ppm | 1.59 | –
71.95 h, 38.7 ppm | – | 1.37
72.05 h, 40.6 ppm | 1.59 | –

amount in urine, human, dosed: methyl tert-butyl ether, oral
Details | 5 mg | 15 mg
0 h | 0.0411 | –
5.848 h | – | 2.13
6.268 h | 0.795 | –
12.12 h | 1.23 | 3.38
17.99 h | – | 2.7
18.39 h | 1.15 | –
24.17 h | – | 1.82
24.44 h | 0.658 | –
30.03 h | – | 1.82
30.29 h | 0.616 | –
36.11 h | – | 1.02
36.35 h | 0.384 | –
41.98 h | – | 0.46
42.2 h | 0.233 | –
48.05 h | – | 0.462
48.26 h | 0.123 | –
53.91 h | – | 0.224
54.42 h | 0.123 | –
59.78 h | – | 0.146
60.27 h | 0.0411 | –
65.95 h | – | 0.0276

O=S(=O)([O-])C(F)(F)C(F)(F)C(F)(F)C(F)(F)C(F)(F)C(F)(F)F.[K+] [Perfluorohexane-1-sulphonic acid – potassium salt]
Details | concentration in brain [ng/g] | concentration in kidney [ng/g] | concentration in liver [ng/g]
Rat [1] | – | – | 10200
Rat [2] | 1600 | – | –
Rat [3] | – | 43700 | –
Rat [4] | – | – | 29700
Rat [5] | – | – | 25700

c1ccncc1 [Pyridine]
Details | concentration in plasma [ng/mL]
Rat [6] | 17100

O=C(O)COc1ccc(Cl)cc1Cl [2,4-Dichlorophenoxyacetic acid]
Hamster
Details | concentration in plasma [ng/mL]
5 min | 55300
40 min | 3090

C=CCc1ccc(OC)c(OC)c1 [Methyleugenol]
Details | concentration in plasma [ng/mL]
Rat [7] | 374

O=C(c1ccccc1)c1ccc(O)cc1O [2,4-Dihydroxybenzophenone]
Details | concentration in plasma [ng/mL]
Mouse [11], 0.25 h | 303
Mouse [11], 2 h | 34.9
Mouse [11], 2.5 min | 68
Mouse [11], 3 h | 30.3
Mouse [11], 10 min | 115
Rat [8], 0.5 h | 256
Rat [8], 10 h | 66.8
Rat [10], 0.5 h | 142
Rat [10], 5 h | 65.6

Details | concentration in plasma [ng/mL]
Mouse [9] | 437
Mouse [12] | 1260

CC(C)[C@]12CC(=O)[C@H](C)[C@H]1C2 [alpha-Thujone]
Details | concentration in brain [ng/g] | concentration in plasma [ng/mL]
Rat [13] | 1020 | –
Rat [14] | – | 20.5
Rat [15] | – | 560
Rat [16] | 919 | –
Rat [17] | 589 | –
